Results from ChEMBL document CHEMBL1649438, “Activities of ceftobiprole and other cephalosporins against extracellular and intracellular (THP-1 macrophages and keratinocytes) forms of methicillin-susceptible and methicillin-resistant Staphylococcus aureus” (Antimicrob Agents Chemother, 2009).
Converted amounts (≈) assume the structure as drawn.

Columns and labels:
Staphylococcus aureus [1] = assay: Antimicrobial activity against Panton-valentine leucocidin-positive community-acquired methicillin-resistant Staphylococcus aureus NRS192 infected in human THP-1 cells assessed as bacterial count per mg of cell protein at low extracellular compound concentration after 24 hrs; type: functional
Procedure, shortened: (§1)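 THP-1 human macrophages infected with S. aureus (postphagocytosis inoculum 1.5 × 10^6 to 3.0 × 10^6 CFU/mg cell protein), then incubated 24 h with increasing extracellular antibiotic concentrations. Change in log10 CFU/mg cell protein from the postphagocytosis inoculum, n = 3. Hill function fitted on log-transformed data. Low-concentration value (E0) and high-concentration value (Emax) are extrapolated. Where a pH is given, concentrations are expressed as multiples of the broth MIC at that pH.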

Staphylococcus aureus [2] = assay: Antimicrobial activity against Panton-valentine leucocidin-positive community-acquired methicillin-resistant Staphylococcus aureus NRS192 infected in human THP-1 cells assessed as bacterial count per mg of cell protein at high extracellular compound concentration after 24 hrs; type: functional; procedure, shortened: as §1
Staphylococcus aureus [3] = assay: Antimicrobial activity against Panton-valentine leucocidin-positive community-acquired methicillin-resistant Staphylococcus aureus NRS192 infected in human THP-1 cells assessed as change in bacterial count after 24 hrs; type: functional, organism-based; conditions: NRS192, THP-1, 24 h; procedure, shortened: as §1
Staphylococcus aureus [4] = assay: Antimicrobial activity against Panton-valentine leucocidin-positive community-acquired methicillin-resistant Staphylococcus aureus N4090440 infected in human THP-1 cells assessed as bacterial count per mg of cell protein at low extracellular compound concentration after 24 hrs; type: functional; procedure, shortened: as §1
Staphylococcus aureus [5] = assay: Antimicrobial activity against Panton-valentine leucocidin-positive community-acquired methicillin-resistant Staphylococcus aureus STA 44 infected in human THP-1 cells assessed as change in bacterial count after 24 hrs; type: functional, organism-based; conditions: STA 44, THP-1, 24 h; procedure, shortened: as §1
Staphylococcus aureus [6] = assay: Antimicrobial activity against Panton-valentine leucocidin-positive community-acquired methicillin-resistant Staphylococcus aureus STA 228 infected in human THP-1 cells assessed as bacterial count per mg of cell protein at low extracellular compound concentration after 24 hrs; type: functional; procedure, shortened: as §1
Staphylococcus aureus [7] = assay: Antimicrobial activity against Panton-valentine leucocidin-positive community-acquired methicillin-resistant Staphylococcus aureus isolate MEH2225605 infected in human THP-1 cells assessed as bacterial count per mg of cell protein at high extracellular compound concentration after 24 hrs at pH 5.5; type: functional; procedure, shortened: as §1
Staphylococcus aureus [8] = assay: Antimicrobial activity against methicillin-susceptible Staphylococcus aureus ATCC 11632 infected in human THP-1 cells assessed as bacterial count per mg of cell protein at high extracellular compound concentration after 24 hrs at pH 7.4; type: functional
Procedure, shortened: (§2)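 Human THP-1 macrophage-like cells were infected with S. aureus to a postphagocytosis inoculum of 1.5 × 10^6 to 3.0 × 10^6 CFU/mg cell protein. Cells were then exposed 24 h to increasing extracellular antibiotic concentrations. Response was the log10 CFU change per mg protein from the postphagocytosis inoculum, n = 3. A Hill function was fitted on log-transformed axes. E0 and Emax were extrapolated to infinitely low and high concentrations. Cs was read by graphical interpolation. Concentrations were expressed as multiples of the broth MIC at pH 5.5 or pH 7.4.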

Staphylococcus aureus [9] = assay: Antimicrobial activity against methicillin-susceptible Staphylococcus aureus ATCC 11632 infected in human THP-1 cells assessed as change in bacterial count after 24 hrs at pH 7.4; type: functional, organism-based; conditions: ATCC 11632, THP-1, 24 h
Procedure, shortened: (§3)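 THP-1 macrophages infected as described previously, with a postphagocytosis inoculum of 1.5 × 10⁶ to 3.0 × 10⁶ CFU/mg cell protein. Cells were exposed 24 h to increasing extracellular antibiotic concentrations. Response is the change in log10 CFU/mg protein from the inoculum (n = 3), fitted to a Hill function. E0 and Emax were extrapolated to infinitely low and high concentrations. EC50 and static concentration (graphical interpolation) are expressed as multiples of the broth MIC at pH 5.5 or 7.4.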

Staphylococcus aureus [10] = assay: Antimicrobial activity against methicillin-susceptible Staphylococcus aureus NRS52 infected in human THP-1 cells assessed as bacterial count per mg of cell protein at high extracellular compound concentration after 24 hrs at pH 5.5; type: functional; procedure, shortened: as §2
Staphylococcus aureus [11] = assay: Antimicrobial activity against hospital-acquired vancomycin-intermediate Staphylococcus aureus NRS126 infected in human THP-1 cells assessed as bacterial count per mg of cell protein at low extracellular compound concentration after 24 hrs at pH 7.4; type: functional; procedure, shortened: as §3
Staphylococcus aureus [12] = assay: Antimicrobial activity against hospital-acquired vancomycin-intermediate Staphylococcus aureus NRS126 infected in human THP-1 cells assessed as change in bacterial count after 24 hrs at pH 7.4; type: functional, organism-based; conditions: NRS126, THP-1, 24 h; procedure, shortened: as §3
Staphylococcus aureus [13] = assay: Antimicrobial activity against Panton-valentine leucocidin-positive community-acquired methicillin-resistant Staphylococcus aureus NRS192 infected in human THP-1 cells assessed as change in bacterial count after 24 hrs at pH 7.4; type: functional, organism-based; conditions: NRS192, THP-1, 24 h; procedure, shortened: as §1
Staphylococcus aureus [14] = assay: Antimicrobial activity against Panton-valentine leucocidin-positive community-acquired methicillin-resistant Staphylococcus aureus STA 44 infected in human THP-1 cells assessed as change in bacterial count after 24 hrs at pH 7.4; type: functional, organism-based; conditions: STA 44, THP-1, 24 h; procedure, shortened: as §1
Staphylococcus aureus [15] = assay: Antimicrobial activity against Panton-valentine leucocidin-positive community-acquired methicillin-resistant Staphylococcus aureus STA 228 infected in human THP-1 cells assessed as change in bacterial count after 24 hrs at pH 7.4; type: functional, organism-based; conditions: STA 228, THP-1, 24 h; procedure, shortened: as §1
Staphylococcus aureus [16] = assay: Bacteriostatic activity against methicillin-susceptible Staphylococcus aureus ATCC 25923 infected in human keratinocytes assessed as change in bacterial count after 24 hrs; type: functional
Procedure, shortened: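 Primary human skin keratinocytes were grown in defined keratinocyte serum-free medium and infected with S. aureus to 1.5 × 10^6 to 3.0 × 10^6 CFU/mg cell protein. Cells were exposed 24 h to increasing extracellular concentrations. Response was the log10 CFU change from the postphagocytosis inoculum, fitted by a Hill equation with slope 1. Cs is the concentration giving CFU equal to the original inoculum, found by graphical interpolation.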

Staphylococcus aureus [17] = assay: Antimicrobial activity against methicillin-resistant Staphylococcus aureus ATCC 33591 infected in human keratinocytes assessed as bacterial count per mg of cell protein at low extracellular compound concentration after 24 hrs; type: functional
Procedure, shortened: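 Primary human skin keratinocytes were grown in defined keratinocyte serum-free medium, infected with a postphagocytosis inoculum of 1.5 × 10⁶ to 3.0 × 10⁶ CFU/mg cell protein, then exposed 24 h to increasing extracellular antibiotic concentrations. Change in log10 CFU/mg protein from the inoculum was fitted to a Hill equation with slope 1. E0 and Emax were extrapolated to infinitely low and high concentrations, in total drug mg/liter.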

Staphylococcus aureus [18] = assay: Antimicrobial activity against methicillin-susceptible Staphylococcus aureus NRS52 infected in human THP-1 cells assessed as bacterial count per mg of cell protein at high extracellular compound concentration after 24 hrs; type: functional; procedure, shortened: as §3
Staphylococcus aureus [19] = assay: Antimicrobial activity against hospital-acquired methicillin-resistant Staphylococcus aureus ATCC 33591 infected in human THP-1 cells assessed as bacterial count per mg of cell protein at high extracellular compound concentration after 24 hrs; type: functional; procedure, shortened: as §1
Staphylococcus aureus [20] = assay: Antimicrobial activity against hospital-acquired methicillin-resistant Staphylococcus aureus […] infected in human THP-1 cells assessed as bacterial count per mg of cell protein at low extracellular compound concentration after 24 hrs; type: functional; procedure, shortened: as §3
Staphylococcus aureus [21] = assay: Antimicrobial activity against hospital-acquired vancomycin-intermediate Staphylococcus aureus NRS18 infected in human THP-1 cells assessed as change in bacterial count after 24 hrs; type: functional, organism-based; conditions: NRS18, THP-1, 24 h; procedure, shortened: as §3

In the case of `Nc1nc(/C(=N/O)C(=O)N[C@@H]2C(=O)N3C(C(=O)O)=C(/C=C4\CCN([C@@H]5CCNC5)C4=O)CS[C@H]23)ns1` [CEFTOBIPROLE], the log10cfu (Staphylococcus aureus [1]) is reported as 2.68, the log10cfu (Staphylococcus aureus [2]) is reported as -0.89 and the EC50 (Staphylococcus aureus [3]) is reported as 0.7 mg/L (≈ 1.31 µM). For the same compound, the log10cfu (Staphylococcus aureus [4]) was 3.39, the EC50 (Staphylococcus aureus [5]) was 0.94 mg/L (≈ 1.76 µM) and the log10cfu (Staphylococcus aureus [6]) was 2.87. The log10cfu (Staphylococcus aureus [7]) was -1.02, the log10cfu (Staphylococcus aureus [8]) was -1.04 and the EC50 (Staphylococcus aureus [9]) was 0.2 × MIC. For the same compound, the log10cfu (Staphylococcus aureus [10]) was 1.04, the log10cfu (Staphylococcus aureus [11]) was 2.6 and the EC50 (Staphylococcus aureus [12]) was 0.28 ×MIC. It also gave an EC50 (Staphylococcus aureus [13]) of 0.33 ×MIC, an EC50 (Staphylococcus aureus [14]) of 0.33 ×MIC and an EC50 (Staphylococcus aureus [15]) of 0.33 ×MIC. The Activity (Staphylococcus aureus [16]) was 0.91 mg/L, the log10cfu (Staphylococcus aureus [17]) was 2.04 and the log10cfu (Staphylococcus aureus [18]) was -1.01. For the same compound, the log10cfu (Staphylococcus aureus [19]) was -0.78, the log10cfu (Staphylococcus aureus [20]) was 2.46 and the EC50 (Staphylococcus aureus [21]) was 0.26 mg/L (≈ 0.486 µM).
